Activity calls are given as the source filed them. No cut-off for these calls is given here.
Tests used:
[1] = system: Rattus norvegicus; assay: Toxicity in Sprague-Dawley rat assessed as effect on lung weight at 50 mg/kg/day, sc administered for 14 days relative to control; assay type: organism-based; settings: in vivo, 336 h
How it was run: (§1)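 Non-GLP 14-day repeated-dose study in SD rats given 50 mg/kg/day SC. Major organs (liver, kidney, lung, heart) compared with vehicle for size, weight and colour. Blood analysed for hematological and biochemical parameters.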

[2] = Half life in C57BL/6 mouse at 6 mg/kg, sc measured up to 4 hrs post dose by LC-MS/MS analysis; assay type: ADME, organism-based; settings: in vivo
How it was run: (§2)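 Male C57BL/6 mice (23.4–25.4 g), quarantined one week, non-fasted, n = 3; single SC dose of 6 mg/kg in 100% saline. Blood taken by cardiac puncture at 0, 0.03, 0.08, 0.25, 1, 1.5, 2 and 4 h and stored at -80 °C. Plasma analysed by LC–MS/MS; parameters from non-compartmental analysis; mean ± SD.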

[3] = system: Mus musculus; assay: Induction of hematopoietic stem cell mobilization in C57BL/6 mouse assessed as induction of movement of HSCs and EPCs into peripheral circulation at 35 mg/kg, sc measured after 2 hrs by flow cytometric analysis relative to control; assay type: functional
[4] = Acute toxicity in sc dosed C57BL/6 mouse assessed as maximum tolerated dose by measuring mortality; assay type: organism-based; settings: in vivo
How it was run: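 Male C57BL/6 or ICR mice (n = 3/group) dosed subcutaneously with escalating doses, low to high; MTD taken as highest dose giving zero mortality (0/3).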

[5] = system: Rattus norvegicus; assay: Renal toxicity in Sprague-Dawley rat assessed as effect on kidney size at 50 mg/kg/day, sc administered for 14 days relative to control; assay type: organism-based; settings: in vivo, 336 h; how it was run: as §1
[6] = biological target: C-C chemokine receptor type 6 (Homo sapiens) (UniProt P51684); assay: Antagonist activity at human CCR6 expressed in CHOK1 cells assessed as inhibition of CCL20-induced cAMP accumulation at 10 uM preincubated for 30 mins followed agonist addition measured after 30 to 60 mins; assay type: functional, cell-based
How it was run: (§3)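 GPCR cAMP assay with a single test concentration of 10 μM; result expressed as percentage inhibition for each chemokine receptor.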

[7] = system: Mus musculus; assay: In vivo antagonist activity at CXCR4 in C57BL/6 mouse assessed as induction of lymphocytes molization at 35 mg/kg, sc measured after 2 hrs relative to untreated control; assay type: functional
[8] = biological target: C-C chemokine receptor type 1 (Homo sapiens) (UniProt P32246); assay: Antagonist activity at human CCR1 expressed in CHOK1 cells assessed as inhibition of CCL3-induced cAMP accumulation at 10 uM preincubated for 30 mins followed agonist addition measured after 30 to 60 mins; assay type: functional, cell-based; how it was run: as §3
[9] = system: Mus musculus; assay: Induction of hematopoietic stem cell mobilization in C57BL/6 mouse assessed as increase in CFU-GM colonies from PBMC at 35 mg/kg, sc administered on day 5 post 100 ug/kg/day G-CSF addition for 4 days measured after 2 hrs post compound dose by colony forming assay relative to AMD3100; assay type: functional
How it was run: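 Male C57BL/6 mice given G-CSF 100 µg/kg SC daily for 4 days. On day 5, G-CSF was co-injected SC with compound. Heparinized blood taken 2 h later; PBMCs isolated and cultured in methylcellulose medium for 10–14 days. CFU-GM colonies (aggregates of ≥50 cells) counted under an inverted microscope. Mean ± SEM, 8–12 mice per group, t test.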

[10] = system: Rattus norvegicus; assay: Hepatotoxicity in Sprague-Dawley rat assessed as effect on liver size at 50 mg/kg/day, sc administered for 14 days relative to control; assay type: toxicity, organism-based; settings: in vivo, 336 h; how it was run: as §1
[11] = system: Rattus norvegicus; assay: Renal toxicity in Sprague-Dawley rat assessed as effect on kidney histology parameters up to 100 mg/kg/day, sc after 24 hrs by H and E staining based microscopy; assay type: organism-based; settings: in vivo
How it was run: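 Acute kidney histology study in SD rats at doses up to 100 mg/kg. Renal tissue compared with controls by photomicrographs.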

[12] = system: Rattus norvegicus; assay: Renal toxicity in Sprague-Dawley rat assessed as effect on kidney color at 50 mg/kg/day, sc administered for 14 days relative to control; assay type: organism-based; settings: in vivo, 336 h; how it was run: as §1
[13] = system: Mus musculus; assay: Induction of hematopoietic stem cell mobilization in C57BL/6 mouse PBMC assessed as increase in CFU-GM colonies at 35 mg/kg, sc administered on day 5 post G-CSF addition measured after 2 hrs post dose by colony forming assay; assay type: functional, organism-based
How it was run: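 Male C57BL/6 mice received G-CSF 100 µg/kg SC daily for 4 days. On day 5 they received G-CSF plus compound SC (6 or 35 mg/kg). Heparinized blood taken 2 h later; PBMCs isolated and cultured in methylcellulose medium for 10–14 days. CFU-GM colonies (aggregates of ≥50 cells) counted under an inverted microscope. 8–12 mice per group; mean ± SEM; t test against G-CSF alone.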

[14] = system: Mus musculus; assay: In vivo antagonist activity at CXCR4 in C57BL/6 mouse assessed as induction of monocytes molization at 35 mg/kg, sc measured after 2 hrs relative to untreated control; assay type: functional
[15] = system: Mus musculus; assay: Therapeutic ratio of MTD for sc dosed C57BL/6 mouse to MED for hematopoietic stem cell mobilization in sc dosed C57BL/6 mouse
How it was run: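 MTD: C57BL/6 or ICR male mice dosed SC from low to high, n = 3 per group; MTD is the highest dose with zero mortality (0/3). MED: lowest SC dose raising blood CXCR4⁺ cells at 2 h, by flow cytometry, in the escalating-dose study. Ratio calculated as MTD/MED.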

[16] = AUC (0 to 4 hrs) in C57BL/6 mouse at 6 mg/kg, sc measured up to 4 hrs post dose by LC-MS/MS analysis; assay type: ADME, organism-based; design: dose 6 mg/kg, time < 4 hr, route subcutaneous; settings: in vivo; how it was run: as §2
[17] = biological target: C-X-C chemokine receptor type 6 (Homo sapiens) (UniProt O00574); assay: Antagonist activity at human CXCR6 at 10 uM preincubated for 30 mins followed agonist addition measured after 30 to 60 mins by cAMP assay; assay type: functional; how it was run: as §3
[18] = biological target: Muscarinic acetylcholine receptor M2 (Homo sapiens) (UniProt P08172); assay: Displacement of [3H]AF-DX 384 from recombinant human Muscarinic M2 receptor at 10 uM after 60 mins by scintillation counting
[19] = Cytotoxicity against human Detroit 551 cells; assay type: cell-based
[20] = system: Mus musculus; assay: In vivo antagonist activity at CXCR4 in C57BL/6 mouse assessed as induction of neutrophils molization at 35 mg/kg, sc measured after 2 hrs relative to untreated control; assay type: functional
[21] = system: Rattus norvegicus; assay: Toxicity in Sprague-Dawley rat assessed as effect on lung color at 50 mg/kg/day, sc administered for 14 days relative to control; assay type: organism-based; settings: in vivo, 336 h; how it was run: as §1
[22] = biological target: Voltage-gated inwardly rectifying potassium channel KCNH2 (Homo sapiens, UniProt Q12809); assay: Inhibition of human ERG expressed in CHO cells up to 100 uM by automated patch-clamp assay; assay type: cell-based
How it was run: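 hERG liability examined by patch-clamp at concentrations up to 100 μM.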

[23] = system: Rattus norvegicus; assay: Toxicity in Sprague-Dawley rat assessed as effect on biochemistry parameters at 50 mg/kg/day, sc administered for 14 days relative to control; assay type: organism-based; settings: in vivo, 336 h; how it was run: as §1
[24] = system: Mus musculus; assay: In vivo induction of WBC mobilization in C57BL/6 mouse at 35 mg/kg, sc measured after 2 hrs; assay type: functional, organism-based
How it was run: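 C57BL/6 mice given a single SC injection at 6 or 35 mg/kg. Blood collected 2 h after dosing and analysed for total white blood cells, neutrophils, lymphocytes and monocytes.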

[25] = biological target: Cytochrome P450 2E1 (Homo sapiens, UniProt P05181); assay: Inhibition of human liver microsomal CYP2E1; assay type: ADME
Cytochrome P450 2E1, sequence (P05181 whole entry): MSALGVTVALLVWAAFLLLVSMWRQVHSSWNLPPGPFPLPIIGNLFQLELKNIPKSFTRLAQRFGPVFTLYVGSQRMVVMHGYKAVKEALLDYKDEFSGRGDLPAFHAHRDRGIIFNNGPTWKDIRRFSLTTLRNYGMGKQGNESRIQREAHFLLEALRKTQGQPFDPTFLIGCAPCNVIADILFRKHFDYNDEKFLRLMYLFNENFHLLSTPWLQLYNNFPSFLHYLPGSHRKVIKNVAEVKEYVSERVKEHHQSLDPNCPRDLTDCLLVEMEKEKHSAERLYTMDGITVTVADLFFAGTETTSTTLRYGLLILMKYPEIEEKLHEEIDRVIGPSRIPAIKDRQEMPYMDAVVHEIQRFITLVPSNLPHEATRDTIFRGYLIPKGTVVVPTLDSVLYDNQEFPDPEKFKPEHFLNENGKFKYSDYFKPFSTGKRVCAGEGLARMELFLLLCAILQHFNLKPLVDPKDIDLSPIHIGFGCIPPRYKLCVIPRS

Voltage-gated inwardly rectifying potassium channel KCNH2, sequence (Q12809 whole entry): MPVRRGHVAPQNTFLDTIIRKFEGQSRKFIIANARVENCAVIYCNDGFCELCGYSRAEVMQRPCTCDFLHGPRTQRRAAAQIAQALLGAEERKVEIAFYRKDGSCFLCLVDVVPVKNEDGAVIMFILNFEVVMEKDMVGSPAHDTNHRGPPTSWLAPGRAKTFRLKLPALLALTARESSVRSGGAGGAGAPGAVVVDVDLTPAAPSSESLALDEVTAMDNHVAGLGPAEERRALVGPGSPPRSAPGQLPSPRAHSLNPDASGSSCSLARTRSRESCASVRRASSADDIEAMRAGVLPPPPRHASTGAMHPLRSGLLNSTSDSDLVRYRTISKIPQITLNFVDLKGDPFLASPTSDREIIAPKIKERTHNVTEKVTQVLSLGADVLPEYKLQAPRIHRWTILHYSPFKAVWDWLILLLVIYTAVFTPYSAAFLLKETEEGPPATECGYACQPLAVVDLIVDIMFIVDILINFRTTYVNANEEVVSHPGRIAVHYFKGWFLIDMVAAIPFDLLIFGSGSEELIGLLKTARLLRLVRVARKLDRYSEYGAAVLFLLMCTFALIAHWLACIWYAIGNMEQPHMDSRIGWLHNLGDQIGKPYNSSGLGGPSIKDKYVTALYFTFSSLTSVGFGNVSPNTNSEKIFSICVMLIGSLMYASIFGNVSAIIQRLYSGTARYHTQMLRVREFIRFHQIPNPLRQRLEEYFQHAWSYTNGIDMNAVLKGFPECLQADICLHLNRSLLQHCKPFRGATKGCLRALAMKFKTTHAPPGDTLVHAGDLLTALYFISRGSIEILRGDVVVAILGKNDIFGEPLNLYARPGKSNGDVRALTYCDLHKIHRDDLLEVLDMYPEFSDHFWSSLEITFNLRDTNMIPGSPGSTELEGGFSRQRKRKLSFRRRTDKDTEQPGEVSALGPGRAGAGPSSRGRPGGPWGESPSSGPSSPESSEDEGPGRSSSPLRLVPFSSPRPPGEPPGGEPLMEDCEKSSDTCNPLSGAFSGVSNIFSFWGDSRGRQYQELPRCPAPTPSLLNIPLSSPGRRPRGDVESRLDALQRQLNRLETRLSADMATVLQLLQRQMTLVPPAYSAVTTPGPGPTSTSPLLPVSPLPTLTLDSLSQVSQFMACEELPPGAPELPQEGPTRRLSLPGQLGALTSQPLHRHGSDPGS
C-C chemokine receptor type 1 (Homo sapiens), sequence (P32246 whole entry): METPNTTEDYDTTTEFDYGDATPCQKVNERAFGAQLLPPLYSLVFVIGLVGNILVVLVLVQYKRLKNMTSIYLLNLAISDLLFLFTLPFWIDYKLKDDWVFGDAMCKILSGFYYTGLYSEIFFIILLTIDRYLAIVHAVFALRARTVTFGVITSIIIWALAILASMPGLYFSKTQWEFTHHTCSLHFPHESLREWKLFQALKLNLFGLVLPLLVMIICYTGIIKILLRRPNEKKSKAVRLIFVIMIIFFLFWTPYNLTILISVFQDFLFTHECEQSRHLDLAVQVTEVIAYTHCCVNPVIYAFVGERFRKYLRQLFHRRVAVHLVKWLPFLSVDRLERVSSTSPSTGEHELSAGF
C-C chemokine receptor type 6 (Homo sapiens), sequence (P51684 whole entry): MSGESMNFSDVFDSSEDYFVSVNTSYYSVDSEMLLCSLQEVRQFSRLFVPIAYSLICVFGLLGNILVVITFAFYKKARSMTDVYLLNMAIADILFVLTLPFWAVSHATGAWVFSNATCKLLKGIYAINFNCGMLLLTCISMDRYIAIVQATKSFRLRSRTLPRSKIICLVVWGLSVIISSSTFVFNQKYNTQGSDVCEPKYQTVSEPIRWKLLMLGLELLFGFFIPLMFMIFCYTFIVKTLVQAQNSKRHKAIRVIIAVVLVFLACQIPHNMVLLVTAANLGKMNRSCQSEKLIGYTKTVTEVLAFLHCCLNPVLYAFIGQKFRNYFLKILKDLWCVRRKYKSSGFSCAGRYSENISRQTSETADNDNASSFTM
C-X-C chemokine receptor type 6 (Homo sapiens), sequence (O00574 whole entry, looked up): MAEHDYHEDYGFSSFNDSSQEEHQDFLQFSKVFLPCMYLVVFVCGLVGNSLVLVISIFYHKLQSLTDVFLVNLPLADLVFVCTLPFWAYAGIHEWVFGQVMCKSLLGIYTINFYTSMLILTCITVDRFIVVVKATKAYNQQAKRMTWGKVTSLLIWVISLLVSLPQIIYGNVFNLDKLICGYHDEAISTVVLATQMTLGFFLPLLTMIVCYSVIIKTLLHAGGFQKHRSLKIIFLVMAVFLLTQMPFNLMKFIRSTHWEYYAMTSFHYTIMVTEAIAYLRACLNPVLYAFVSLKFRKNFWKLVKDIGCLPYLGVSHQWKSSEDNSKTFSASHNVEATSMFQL
Muscarinic acetylcholine receptor M2 (Homo sapiens), sequence (P08172 whole entry): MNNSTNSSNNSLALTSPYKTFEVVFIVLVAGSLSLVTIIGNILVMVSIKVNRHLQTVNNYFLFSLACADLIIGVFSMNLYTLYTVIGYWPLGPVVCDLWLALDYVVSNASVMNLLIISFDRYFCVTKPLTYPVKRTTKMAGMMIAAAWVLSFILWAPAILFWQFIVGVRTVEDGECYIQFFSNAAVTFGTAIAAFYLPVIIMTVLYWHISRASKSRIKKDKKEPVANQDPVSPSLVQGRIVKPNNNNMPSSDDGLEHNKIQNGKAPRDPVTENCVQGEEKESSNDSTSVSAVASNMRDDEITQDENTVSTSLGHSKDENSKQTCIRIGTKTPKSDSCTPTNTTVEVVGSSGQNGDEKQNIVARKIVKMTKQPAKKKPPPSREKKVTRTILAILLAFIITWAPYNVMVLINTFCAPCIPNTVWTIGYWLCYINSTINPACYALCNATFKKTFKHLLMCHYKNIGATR

SMILES: Cc1cc(NC2CCN(C(=O)CCNCC(=O)O)CC2)nc(NCc2cn(CCCNCCCNC3CCCCC3)nn2)n1
- Activity [1]: Non-Toxic
- half-life [2]: 30 min
- fold change (FC) [3]: 7
- MTD [4]: 75 mg/kg
- Activity [5]: Non-Toxic
- Efficacy [6]: -2.2%
- fold change (FC) [7]: 2 - 4
- Efficacy [8]: -1.2%
- fold change (FC) [9]: 1.6
- Activity [10]: Non-Toxic
- Activity [11]: Non-Toxic
- Activity [12]: Non-Toxic
- Activity [13]: Active
- fold change (FC) [14]: 2 - 4
- TI [15]: 12.5
- AUC(0-t) at 4 h [16]: 13500 ng·h/mL
- Efficacy [17]: -3.9%
- inhibition [18]: 70%
- CC50 [19]: > 100 µM
- fold change (FC) [20]: 2 - 4
- Activity [21]: Non-Toxic
- inhibition (INH) [22]: Not Active
- Activity [23]: Non-Toxic
- Activity [24]: Active
- IC50 [25]: > 100 µM

Reference: ChEMBL document CHEMBL4024793, “Development of Stem-Cell-Mobilizing Agents Targeting CXCR4 Receptor for Peripheral Blood Stem Cell Transplantation and Beyond” (J Med Chem, 2018)
